Source: PubChem BioAssay
In the library only some 9.4% were active in any assay of this set; here they are far more common.
Beta apoptosis – inhibitors of cytokine-induced beta cell apoptosis, primary screen, luminescence. protection from apoptosis, % (no concentration beside the values). INS-1E cytokine-induced death, ATP luminescence, 48 h; percent of positive-control rescue, neutral wells zero. 300,000 compounds, 0.8% hits;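 active = Every replicate reaches about 75%, or at least half do and their mean reaches it too, limit read from the data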;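 also: 0% = cytokine-treated negative control wells and 100% = positive control rescue; higher means more ATP so stronger rescue from cytokine killing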
CSC inhib – cancer stem cell viability inhibitors, primary screen, luminescence | cancer stem cell-like cells viability | inhibition, % at 7.5 µM | 300,000 compounds, 1.1% hits | AID 2717, 2010; in the data active = inhibition above about 75%; tested in HMLE shEcad cells
Mdm2 MdmX PPI – inhibitors of human Mdm2-MdmX association, primary screen, cell-based, luminescence, split luciferase, SaOS-2, uHTS; Protein Mdm4 (Homo sapiens) + E3 ubiquitin-protein ligase Mdm2 (Homo sapiens), …; SaOS-2 split-luciferase Mdm2/MdmX complementation; inhibition, % at 8 µM; 330,000 compounds, 3% hits;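 active = inhibition of at least 50% at 8 µM in the primary screen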
Target sequence (O15151 whole entry, looked up): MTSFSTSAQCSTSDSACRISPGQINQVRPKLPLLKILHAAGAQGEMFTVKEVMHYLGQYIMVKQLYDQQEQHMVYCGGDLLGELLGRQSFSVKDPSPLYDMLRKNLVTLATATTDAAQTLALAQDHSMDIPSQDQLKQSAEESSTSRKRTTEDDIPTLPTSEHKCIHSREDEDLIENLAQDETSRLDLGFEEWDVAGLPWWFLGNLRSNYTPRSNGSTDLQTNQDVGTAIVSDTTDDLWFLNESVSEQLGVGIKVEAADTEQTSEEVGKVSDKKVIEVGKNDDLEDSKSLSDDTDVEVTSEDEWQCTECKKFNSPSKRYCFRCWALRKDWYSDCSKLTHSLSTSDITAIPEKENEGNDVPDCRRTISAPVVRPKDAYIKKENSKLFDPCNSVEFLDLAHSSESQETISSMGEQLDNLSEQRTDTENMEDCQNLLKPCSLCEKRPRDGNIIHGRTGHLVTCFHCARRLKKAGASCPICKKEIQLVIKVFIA
Target sequence (Q00987 whole entry, looked up): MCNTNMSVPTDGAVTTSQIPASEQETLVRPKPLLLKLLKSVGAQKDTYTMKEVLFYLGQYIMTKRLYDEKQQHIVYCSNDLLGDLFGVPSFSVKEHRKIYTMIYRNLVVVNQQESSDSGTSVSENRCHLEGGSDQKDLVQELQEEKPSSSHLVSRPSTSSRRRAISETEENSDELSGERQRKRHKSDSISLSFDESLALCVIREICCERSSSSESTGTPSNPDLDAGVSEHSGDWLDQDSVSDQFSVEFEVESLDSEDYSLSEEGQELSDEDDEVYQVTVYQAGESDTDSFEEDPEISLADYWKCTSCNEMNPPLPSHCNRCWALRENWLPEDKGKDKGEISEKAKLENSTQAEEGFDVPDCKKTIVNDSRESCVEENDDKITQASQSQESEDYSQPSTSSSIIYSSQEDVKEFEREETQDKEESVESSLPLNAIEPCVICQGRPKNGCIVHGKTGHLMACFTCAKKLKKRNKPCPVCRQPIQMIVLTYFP
L major viab – Leishmania major promastigote growth inhibition, primary screen; Leishmania major promastigotes, resazurin fluorescence viability; inhibition, % at 10 µM; 200,000 compounds, 9% hits; AID 1063, 2008; in the data active = inhibition above about 50%;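 also: promastigotes grown with compound for 44 hours at 28 °C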
T cruzi repl – inhibitors of intracellular T. cruzi growth, primary screen, luminescence, NIH3T3 host cells | T. cruzi beta-gal in NIH3T3, 90 h | inhibition, % (test concentration not listed) | 300,000 compounds, 1.4% hits | AID 1885, 2009;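 active = mean inhibition across valid replicates above about 55%, limit read from the data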;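 also: signal also drops with host cell toxicity which is not excluded here; 0% = plate median of DMSO wells and 100% = zero luminescence signal; higher percent means less beta-gal luminescence so fewer parasites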
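assay system = mouse NIH/3T3 fibroblasts infected with β-gal-expressing T. cruzi Tulahuen C4 | input = 5,000 NIH/3T3 host cells per well | buffer or medium = DMEM plus 2% FBS | timing = 3 h host attachment, then at least 90 h co-culture | measured by = GalScreen luminescence, 60 min | evaluation = luminescence reflecting intracellular parasite burden, expressed as percent inhibition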
SKKanGAS inh – S. pyogenes SKKanGAS growth inhibitors in kanamycin, primary screen, streptokinase expression inhibitor project, SKKanGAS strain, BacTiter-Glo luminescence. 6 h. inhibition, % at 7.5 µM. 300,000 compounds, 1.3% hits. AID 1662, 2009;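 active = mean replicate score, as percent of positive control median, at least 50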;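 also: strain carries kanamycin resistance gene driven by streptokinase promoter and grows in 40 µg/ml kanamycin; loss of luminescence reflects streptokinase promoter inhibition or plain growth inhibition; 0% = median of DMSO wells and 100% = positive control at its reference dose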
Starred values were filed as active, the others as inactive; ? = inconclusive; / = not tested or not shown.

SMILES	Beta apoptosis	CSC inhib	Mdm2 MdmX PPI	L major viab	T cruzi repl	SKKanGAS inh
O=C(Nc1ccccc1)/C(=C/c1ccccc1)c1ccccc1	-1	16	8	98*	11	-7
C[C@@H](C(=O)Nc1nc(-c2ccccn2)cs1)N1C(=O)C2CCCCC2C1=O (stereo partly specified)	-10	5	10	100*	-1	43
CC(C)(C)OC(=O)NCCCC[C@H](NC(=O)c1nc[nH]c1C(=O)NC(c1ccccc1)c1ccccc1)C(=O)OC(C)(C)C	24	35	38	-5	56*	27
CCOc1ccc(C2(C)NC(=O)N(CCN(C)C)C2=O)cc1 (stereo unspecified)	-4	-20	-4	/	-1	0
Cc1ccc(C)c(NC(=S)NCCc2c[nH]c3ccccc23)c1	14	7	4	/	-11	-6
COc1ccccc1S(=O)(=O)Cc1ccc(C(=O)NC2CC2)o1	4	-4	5	/	-41	-10
CCCc1cc2c(=O)c(-c3ccc4c(c3)OCCO4)coc2cc1OC(=O)c1ccco1	4	89*	-205	-8	7	8
OC(COCc1ccccc1)CN1CCN(c2ccccc2F)CC1 (stereo unspecified)	-4	-6	-16	52*	-6	3
C=CCn1c(SCC(=O)NC2CCCC2)nnc1-c1cccnc1	/	-12	6	/	1	-5
Cc1cc(=O)[nH]c(SC(C(=O)O)c2ccccc2)n1 (stereo unspecified)	-3	-6	6	73*	-15	-1
Cc1ccc(NC(=O)c2cc(-c3cccc(O)c3)on2)cc1C	2	80*	-117	11	14	0
COc1ccc(NC(=S)N(CCCN2CCC(C)CC2)Cc2cccs2)cc1	-2	10	-15	42	14	0
CCCC(=O)Nc1ccc(Nc2ccccc2)cc1	-2	-10	-22	64*	-6	-5
CCN(Cc1ccccc1)C(=O)CSc1ncn[nH]1	-1	-8	0	/	-3	6
CC(C)CNC(=O)COc1cccc(C(=O)NCc2ccccc2)c1	-4	10	1	52*	-24	-14
COc1ccc(N2CCN(CC(O)COc3ccc4c(c3)CCC4)CC2)cc1 (stereo unspecified)	5	20	-11	92*	5	-5
COc1cc(/C=N/NC(=O)CC#N)ccc1Oc1nc(Cl)ncc1F	-2	-7	21	/	-10	4
O=C(NCc1ccccn1)C(=O)NCC1OCCCN1S(=O)(=O)c1cc(F)ccc1F (stereo unspecified)	0	0	-3	/	-13	3
O=C(Nc1ccc(Br)c2ccccc12)c1ccc2ccccc2c1O	50	108*	/	/	-11	100*
COc1cc(/C=C(\C#N)c2nc3ccccc3[nH]2)ccc1Oc1ccc([N+](=O)[O-])cn1	21	18	17	42	62*	18
CC(C)(C)C(=O)Nc1sc2c(c1C#N)CCC2	4	7	12	-6	0	5
O=S(=O)(NCC(c1ccco1)N1CCN(c2ccccc2)CC1)c1ccc(F)cc1 (stereo unspecified)	-3	/	8	6	5	0
O=C(NNC(=O)C1CCN(Cc2cccc(F)c2)CC1)c1cccc(Cl)c1	0	-11	9	64*	18	-3
Cc1ccc(NCC(=O)c2ccc([N+](=O)[O-])cc2)cc1	0	9	-52	1	12	9
Cc1ccc(S(=O)(=O)N2CCN(c3ncnc4sccc34)CC2)cc1	89*	-2	22	/	-3	-6
SMILES	Beta apoptosis	CSC inhib	Mdm2 MdmX PPI	L major viab	T cruzi repl	SKKanGAS inh
COc1ccc(-c2csc(NC(=O)/C(N=Nc3ccccc3)=C(\C)O)n2)cc1	-2	-1	9	-5	3	-4
O=C(NCc1cccnc1)c1ccc(NC(=O)c2ccc(Br)cc2)cc1	140*	85*	32	/	-51	-1
CN(C)c1ccc(NC(=O)CN2CCc3ccccc3C2)cc1	-4	-14	-40	/	0	-8
CN(C)C1=NCCN1CC1CCCCCC1	-8	-7	-9	/	/	/
CC(=O)c1c(O)cc(C)n(-c2ccc(F)cc2)c1=O	1	/	-8	-3	-12	2
CC(C)Oc1cccc(C(=O)C2CCCN(Cc3cccn3-c3ccccn3)C2)c1 (stereo unspecified)	1	4	35	98*	12	-3
CN(C)S(=O)(=O)c1ccc(C(=O)Nc2ccccc2[N+](=O)[O-])cc1	/	16	31	66*	-15	-2
O=C(O)c1ccc(NC(=S)NC(=O)c2cccc(COc3ccccc3)c2)cc1	4	/	7	-8	-4	58*
C/C(CC(=O)NC1CCCCC1)=N\NC(=O)COc1ccc(C)cc1Br	-3	-19	18	-2	-7	1
COC(=O)c1c(-c2ccc(N(C)C)cc2)sc2ccc(OC)cc12	7	106*	-176	/	/	/
COc1cccc(-c2nc(C(N)=O)c3[nH]c(=O)n(-c4cccc(Cl)c4)c3n2)c1OC	3	-12	1	47	25	22
CC(C)[C@@H](C(=O)NC1CCN(Cc2ccccc2)CC1)N1C(=O)N2CCc3c([nH]c4ccccc34)[C@@]2(C)C1=O	1	9	30	/	?	2
COc1ccc(CN2CCNC(=O)C2CC(=O)N2CCCN(C(C)=O)CC2)cc1OC (stereo unspecified)	-4	-4	20	/	0	2
O=C(NC1CCCCC1)c1sc(N2CCOCC2)nc1-c1ccccc1	1	20	-15	88*	9	-2
Cc1cc(C)cc(NC(=O)COC(=O)c2cccc(S(=O)(=O)N3CCCCC3)c2)c1	-7	-4	-7	/	/	/
O=C1CC(N2CCN(C(c3ccccc3)c3ccccc3)CC2)C(=O)N1Cc1ccc(N2CCCC2=O)cc1 (stereo unspecified)	-5	-8	-5	98*	13	0
N#Cc1ccccc1OCCCN1CCC(Cc2ccccc2)CC1	1	43	0	/	51	-8
COc1ccc(CNC(=O)CN(CCC(C)C)S(=O)(=O)c2ccc3c(c2)OCCO3)cc1	2	-3	6	80*	9	-17
COc1cccc(-c2cc(C(=O)Nc3c(C)nn(Cc4ccccc4)c3C)no2)c1	6	4	-6	28	-5	/
COC(=O)c1ccc(C2c3[nH]c4ccccc4c3C[C@H]3C(=O)N(C4CCN(Cc5ccccc5)CC4)CC(=O)N23)cc1 (stereo partly specified)	10	3	16	/	42	2
COc1ccccc1NS(=O)(=O)c1cc(NC(=O)CC(C)(C)C)ccc1N1CCOCC1	/	-3	-20	98*	15	-1
CN(C)CCOc1ccc(C(C)(C)c2ccccc2)cc1	-2	146*	25	72*	30	1
CC1CCCCC1NC(=O)COC(=O)c1ccc2c(=O)n3c(nc2c1)CCC3 (stereo unspecified)	-2	-15	10	/	/	/
